Each compound was assayed against T1, fMet-Leu-Phe receptor (Homo sapiens) (UniProt P21462) (assay: Inhibitory activity against Human formylpeptide receptor (FPR) of human leukemia HL-60 cells).
T1 sequence (whole entry): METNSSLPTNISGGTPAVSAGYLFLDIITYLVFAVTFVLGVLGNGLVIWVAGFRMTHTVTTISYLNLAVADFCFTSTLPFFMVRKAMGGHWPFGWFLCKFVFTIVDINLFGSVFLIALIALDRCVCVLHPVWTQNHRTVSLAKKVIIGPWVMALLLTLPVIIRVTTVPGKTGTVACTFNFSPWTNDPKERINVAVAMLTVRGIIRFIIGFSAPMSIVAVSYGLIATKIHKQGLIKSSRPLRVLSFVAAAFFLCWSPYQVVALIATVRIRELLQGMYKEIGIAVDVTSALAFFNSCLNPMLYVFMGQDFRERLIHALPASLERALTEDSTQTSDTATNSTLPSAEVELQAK
Type: cell-based
Method in brief: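 HL-60 cells differentiated 48 h with 0.2 mM dibutyryl cAMP, washed, then treated with 5 μM cytochalasin B (5–10 min, 37 °C). Stimulated 10 min with 30 nM f-MLF. N-acetyl-β-D-glucosaminidase release read at 410 nm on p-nitrophenyl substrate after spontaneous-release subtraction. Duplicate wells; IC20/IC50 as mean ± SD of independent experiments.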

| IC20 [µM] | SMILES |
| --- | --- |
| 1.9 | C/C=C/C[C@@H](C)[C@@H](O)[C@H]1C(=O)N[C@@H](CC)C(=O)NCC(=O)N(C)[C@H](CC(C)C)C(=O)N[C@H](C(C)C)C(=O)N(C)[C@H](CC(C)C)C(=O)N[C@@H](C)C(=O)N[C@H](CO)C(=O)N(C)[C@@H](CC(C)C)C(=O)N(C)[C@@H](CC(C)C)C(=O)N(C)[C@@H](C(C)C)C(=O)N1C |
| 2.4 | C/C=C/C[C@@H](C)C[C@H]1C(=O)N[C@@H](CC)C(=O)N(C)CC(=O)N(C)[C@H](CC(C)C)C(=O)N[C@H](C(C)C)C(=O)N(C)[C@H](CC(C)C)C(=O)N[C@@H](C)C(=O)N[C@H](C)C(=O)N(C)[C@@H](CC(C)C)C(=O)N(C)[C@@H](CC(C)C)C(=O)N(C)[C@@H](C(C)C)C(=O)N1C |
| 4 | CC/C=C/C[C@@H](C)[C@@H](O)[C@H]1C(=O)N[C@@H](CC)C(=O)N(C)CC(=O)N(C)[C@@H](Cc2ccccc2)C(=O)N[C@H](C(C)C)C(=O)N(C)[C@H](CC(C)C)C(=O)N[C@@H](C)C(=O)N[C@H](C)C(=O)N(C)[C@@H](CC(C)C)C(=O)N(C)[C@@H](CC(C)C)C(=O)N(C)[C@@H](C(C)C)C(=O)N1C |
| 0.37 | C/C=C/C[C@@H](C)[C@@H](O)[C@H]1C(=O)N[C@@H](CC)C(=O)N(C)CC(=O)N(C)[C@H](CC(C)C)C(=O)N[C@H](C(C)C)C(=O)N[C@@H](CC(C)C)C(=O)N[C@@H](C)C(=O)N[C@H](C)C(=O)N(C)[C@@H](CC(C)C)C(=O)N[C@@H](CC(C)C)C(=O)N(C)[C@@H](C(C)C)C(=O)N1C |
| 2.6 | CC/C=C/C[C@@H](C)[C@@H](O)[C@H]1C(=O)N[C@@H](CCC)C(=O)N(C)CC(=O)N(C)[C@H](CC(C)C)C(=O)N[C@H](C(C)C)C(=O)N(C)[C@H](CC(C)C)C(=O)N[C@@H](C)C(=O)N[C@H](C)C(=O)N(C)[C@@H](CC(C)C)C(=O)N(C)[C@@H](CC(C)C)C(=O)N(C)[C@@H](C(C)C)C(=O)N1C |
| 0.66 | C/C=C/C[C@@H](C)[C@@H](O)[C@H]1C(=O)N[C@@H](CCC)C(=O)N(C)CC(=O)N(C)[C@H](CC(C)C)C(=O)N[C@H](C(C)C)C(=O)N(C)[C@H](CC(C)C)C(=O)N[C@@H](C)C(=O)N[C@H](C)C(=O)N(C)[C@@H](CC(C)C)C(=O)N[C@@H](CC(C)C)C(=O)N(C)[C@@H](C(C)C)C(=O)N1C |
| 0.53 | C/C=C/C[C@@H](C)[C@@H](O)[C@H]1C(=O)N[C@@H](CC)C(=O)N(C)CC(=O)N(C)[C@H](CC(C)C)C(=O)N[C@H](C(C)C)C(=O)N(C)[C@H](CC(C)C)C(=O)N[C@@H](C)C(=O)N[C@H](C)C(=O)N[C@@H](CC(C)C)C(=O)N(C)[C@@H](CC(C)C)C(=O)N(C)[C@@H](C(C)C)C(=O)N1C |
| 6.4 | C/C=C/C[C@@H](C)[C@@H](O)[C@H]1C(=O)N[C@@H]([C@@H](C)O)C(=O)N(C)CC(=O)N(C)[C@H](CC(C)C)C(=O)N[C@H](C(C)C)C(=O)N(C)[C@H](CC(C)C)C(=O)N[C@@H](C)C(=O)N[C@H](C)C(=O)N(C)[C@@H](CC(C)C)C(=O)N(C)[C@@H](CC(C)C)C(=O)N[C@@H](C(C)C)C(=O)N1C |
| 0.31 | C/C=C/C[C@@H](C)[C@@H](O)[C@H]1C(=O)N[C@@H](CC)C(=O)N(C)CC(=O)N(C)[C@H](CC(C)C)C(=O)N[C@H](C(C)C)C(=O)N(C)[C@H](CC(C)C)C(=O)N[C@@H](C)C(=O)N[C@H](C)C(=O)N(C)[C@@H](CC(C)C)C(=O)N(C)[C@@H](CC(C)C)C(=O)N(C)[C@@H](C)C(=O)N1C |
| 2.8 | C/C=C/C[C@@H](C)[C@@H](O)[C@H]1C(=O)N[C@@H](CC)C(=O)N(C)CC(=O)N[C@@H]([C@@H](C)CC)C(=O)N[C@H](C(C)C)C(=O)N(C)[C@H](CC(C)C)C(=O)N[C@@H](C)C(=O)N[C@H](C)C(=O)N(C)[C@@H](CC(C)C)C(=O)N(C)[C@@H](CC(C)C)C(=O)N(C)[C@@H](C(C)C)C(=O)N1C |
| > 10 | CC/C=C/C[C@@H](C)[C@@H](O)[C@H]1C(=O)N[C@@H](CC)C(=O)N(C)[C@@H](Cc2ccccc2)C(=O)N(C)[C@H](CC(C)C)C(=O)N[C@H](C(C)C)C(=O)N(C)[C@H](CC(C)C)C(=O)N[C@@H](C)C(=O)N[C@H](C)C(=O)N(C)[C@@H](CC(C)C)C(=O)N(C)[C@@H](CC(C)C)C(=O)N(C)[C@@H](C(C)C)C(=O)N1C |
| > 10 | CC[C@@H]1NC(=O)[C@H](CC(C)C)N(C)C(=O)[C@H](C(C)C)N(C)C(=O)[C@H](CC(C)C)N(C)C(=O)[C@H](CC(C)C)N(C)C(=O)[C@@H](C)NC(=O)[C@H](C)NC(=O)[C@@H](CC(C)C)N(C)C(=O)[C@@H](C(C)C)NC(=O)[C@@H](CC(C)C)N(C)C(=O)CN(C)C1=O |
| > 10 | CC[C@@H]1NC(=O)[C@H](C2CCCCC2C)N(C)C(=O)[C@H](C(C)C)N(C)C(=O)[C@H](CC(C)C)N(C)C(=O)[C@H](CC(C)C)N(C)C(=O)[C@@H](C)NC(=O)[C@@H](C)NC(=O)[C@@H](CC(C)C)N(C)C(=O)[C@@H](C(C)C)NC(=O)[C@@H](CC(C)C)N(C)C(=O)CN(C)C1=O (stereo partly specified) |
| 3.8 | C/C=C/C[C@@H](C)[C@@H](O)[C@H]1C(=O)N[C@@H](CC)C(=O)N(C)CC(=O)N(C)[C@H](CC(C)C)C(=O)N[C@H](C(C)C)C(=O)N(C)[C@H](CC(C)C)C(=O)N[C@@H](C)C(=O)N[C@H](C)C(=O)N(C)[C@@H](CC(C)C)C(=O)N(C)[C@@H](CC(C)C)C(=O)N[C@@H](C(C)C)C(=O)N1C |
| > 10 | C/C=C/C[C@@H](C)[C@@H](O)[C@H]1C(=O)N[C@@H](CC)C(=O)N(C)CC(=O)N(C)[C@H](CC(C)C)C(=O)N[C@H](C(C)C)C(=O)N[C@@H](CC(C)C)C(=O)N[C@@H](C)C(=O)N[C@H](C)C(=O)N(C)[C@@H](CC(C)C)C(=O)N(C)[C@@H](CC(C)C)C(=O)N(C)[C@@H](C(C)C)C(=O)N1C |
| 1.4 | C/C=C/C[C@@H](C)[C@@H](O)[C@H]1C(=O)N[C@@H](C(C)C)C(=O)N(C)CC(=O)N(C)[C@H](CC(C)C)C(=O)N[C@H](C(C)C)C(=O)N(C)[C@H](CC(C)C)C(=O)N[C@@H](C)C(=O)N[C@H](C)C(=O)N(C)[C@@H](CC(C)C)C(=O)N[C@@H](CC(C)C)C(=O)N(C)[C@@H](C(C)C)C(=O)N1C |
| 8.9 | C/C=C/C[C@@H](C)[C@@H](O)[C@H]1C(=O)N[C@@H](CCC)C(=O)N(C)CC(=O)N(C)[C@H](CC(C)C)C(=O)N[C@@H](CC(C)C)C(=O)N(C)[C@H](CC(C)C)C(=O)N[C@@H](C)C(=O)N[C@H](C)C(=O)N(C)[C@@H](CC(C)C)C(=O)N(C)[C@@H](CC(C)C)C(=O)N(C)[C@@H](C(C)C)C(=O)N1C |
| 0.5 | CC/C=C/C[C@@H](C)[C@@H](O)[C@H]1C(=O)N[C@@H](CC)C(=O)N(C)CC(=O)N(C)[C@H](CC(C)C)C(=O)N[C@H](C(C)C)C(=O)N(C)[C@H](CC(C)C)C(=O)N[C@@H](C)C(=O)N[C@H](CCCCN)C(=O)N(C)[C@@H](CC(C)C)C(=O)N(C)[C@@H](CC(C)C)C(=O)N(C)[C@@H](C(C)C)C(=O)N1C |
| 0.2 | C/C=C/C[C@@H](C)[C@@H](O)[C@H]1C(=O)N[C@@H](CCC)C(=O)N(C)CC(=O)N(C)[C@H](CC(C)C)C(=O)N[C@@H](CCC)C(=O)N(C)[C@H](CC(C)C)C(=O)NC(C)C(=O)N[C@H](C)C(=O)N(C)[C@@H](CC(C)C)C(=O)N(C)[C@@H](CC(C)C)C(=O)N(C)[C@@H](C(C)C)C(=O)N1C (stereo partly specified) |
| > 10 | CC/C=C/C[C@@H](C)[C@@H](O)[C@H]1C(=O)N[C@@H](CC)C(=O)N(C)CC(=O)N(C)[C@H](CC(C)C)C(=O)N[C@H](C(C)C)C(=O)N(C)[C@@H](C)C(=O)N[C@@H](C)C(=O)N[C@H](C)C(=O)N(C)[C@@H](CC(C)C)C(=O)N(C)[C@@H](CC(C)C)C(=O)N(C)[C@@H](C(C)C)C(=O)N1C |
| 0.8 | C/C=C/C[C@@H](C)[C@@H](O)[C@H]1C(=O)N[C@@H]([C@@H](C)O)C(=O)N(C)CC(=O)N(C)[C@H](CC(C)C)C(=O)N[C@@H](CC(C)C)C(=O)N(C)[C@H](CC(C)C)C(=O)N[C@@H](C)C(=O)N[C@H](C)C(=O)N(C)[C@@H](CC(C)C)C(=O)N[C@@H](C)C(=O)N(C)[C@@H](C(C)C)C(=O)N1C |
| 7.6 | CCC[C@@H]1NC(=O)[C@H](CC(C)C)N(C)C(=O)[C@H](C(C)C)N(C)C(=O)[C@H](CC(C)C)N(C)C(=O)[C@H](CC(C)C)N(C)C(=O)[C@@H](C)NC(=O)[C@H](C)NC(=O)[C@@H](CC(C)C)N(C)C(=O)[C@H](C(C)C)NC(=O)[C@@H](CC(C)C)N(C)C(=O)CN(C)C1=O |
| > 10 | CC[C@@H]1NC(=O)[C@H]([C@H](O)[C@H](C)C/C=C/CO)N(C)C(=O)[C@H](C(C)C)N(C)C(=O)[C@H](CC(C)C)N(C)C(=O)[C@H](CC(C)C)N(C)C(=O)[C@@H](C)NC(=O)[C@H](C)NC(=O)[C@@H](CC(C)C)N(C)C(=O)[C@@H](C(C)C)NC(=O)[C@@H](CC(C)C)N(C)C(=O)CN(C)C1=O |

| SMILES | IC20 [µM] |
| --- | --- |
| C/C=C/C[C@@H](C)[C@@H](O)[C@H]1C(=O)N[C@@H]([C@@H](C)O)C(=O)N(C)CC(=O)N(C)[C@H](CC(C)C)C(=O)N[C@@H](C(C)C)C(=O)N(C)[C@H](CC(C)C)C(=O)N[C@@H](C)C(=O)N[C@](O)(C(C)C)C(=O)N(C)[C@@H](CC(C)C)C(=O)N[C@@H](CC(C)C)C(=O)N(C)[C@@H](C(C)C)C(=O)N1C | 0.93 |
| C/C=C/C[C@@H](C)[C@@H](O)[C@H]1C(=O)N[C@@H]([C@@H](C)O)C(=O)NCC(=O)N(C)[C@H](CC(C)C)C(=O)N[C@@H](CC(C)C)C(=O)N(C)[C@H](CC(C)C)C(=O)N[C@@H](C)C(=O)N[C@](O)(C(C)C)C(=O)N(C)[C@@H](CC(C)C)C(=O)N[C@@H](CC(C)C)C(=O)N(C)[C@@H](C(C)C)C(=O)N1C | 0.13 |
| C/C=C/C[C@@H](C)[C@@H](O)[C@H]1C(=O)N[C@@H]([C@@H](C)O)C(=O)N(C)CC(=O)N(C)[C@H](CC(C)C)C(=O)N[C@@H]([C@@H](C)CC)C(=O)N(C)[C@H](CC(C)C)C(=O)N[C@@H](C)C(=O)N[C@](O)(C(C)C)C(=O)N(C)[C@@H](CC(C)C)C(=O)N[C@@H](CC(C)C)C(=O)N(C)[C@@H](C(C)C)C(=O)N1C | 0.29 |
